# Values joined by “and” are separate entries in the source; they are usually repeats but may differ in a detail not shown here. Equal entries are not always repeated.
# Columns and labels:
# HEK-293T = assay: Multiplex assay against HEK293T; format: toxicity, cell-based; conditions: human, number of replicates 2
# Summary of the method: (§1)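 Live cells were stained at seeding with Hoechst33342, BioTracker Green Microtubule Cytoskeleton Dye, MitoTracker Red and Annexin V Alexa Fluor 680, then imaged on a CQ1 microscope at 37°C and 5% CO2 after compound addition. CellPathfinder machine-learning gating split cells into Hoechst high-intensity objects or normal cells. Normal cells were split into healthy, pyknosed or fragmented nuclei, and pyknosed cells into mitotic or apoptotic. Tubulin, mitochondrial-mass and membrane-permeability phenotypes are per cents of healthy-nucleus cells.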
# U2OS = assay: Multiplex assay against U2OS; format: toxicity, cell-based; conditions: human, number of replicates 2; summary of the method: as §1
# [1] = 24 h, 1 µM, compound concentration 1 uM
# [2] = 24 h, 10 µM, compound concentration 10 uM
# [3] = 48 h, 1 µM, compound concentration 1 uM
# [4] = 48 h, 10 µM, compound concentration 10 uM
# [5] = 12 h, 1 µM, compound concentration 1 uM
# [6] = 12 h, 10 µM, compound concentration 10 uM
compound,measurement,setting,value
Cn1c(Nc2c(Cl)cccc2Cl)nc2ccc3nc[nH]c(=O)c3c21,Population Mitochondria Different-Phenotype (%),HEK-293T; [1],6% and 1%
same,Population Mitotic Cells (%),HEK-293T; [1],27% and 60%
same,Population Normal (%),HEK-293T; [1],89% and 92%
same,Population Pyknosed Nuclei (%),HEK-293T; [1],14% and 10%
same,Population Tubulin-Different-Phenotype (%),HEK-293T; [1],24% and 13%
same,Total Cell Count,HEK-293T; [1],675 and 1010
same,Population Apoptotic (%),HEK-293T; [2],21% and 17%
same,Population Fragmented Nuclei (%),HEK-293T; [2],2%
same,Population Healthy Nuclei (%),HEK-293T; [2],85% and 81%
same,Population Hoechst High Intensity Objects (%),HEK-293T; [2],3%
same,Population Membrane Permeable-Phenotype (%),HEK-293T; [2],2%
same,Population Mitochondria Different-Phenotype (%),HEK-293T; [2],4% and 3%
same,Population Mitotic Cells (%),HEK-293T; [2],78% and 82%
same,Population Normal (%),HEK-293T; [2],96%
same,Population Pyknosed Nuclei (%),HEK-293T; [2],12% and 15%
same,Population Tubulin-Different-Phenotype (%),HEK-293T; [2],16% and 18%
same,Total Cell Count,HEK-293T; [2],1151 and 1278
same,Population Apoptotic (%),HEK-293T; [3],36% and 15%
same,Population Fragmented Nuclei (%),HEK-293T; [3],12% and 15%
same,Population Healthy Nuclei (%),HEK-293T; [3],81% and 80%
same,Population Hoechst High Intensity Objects (%),HEK-293T; [3],10% and 8%
same,Population Membrane Permeable-Phenotype (%),HEK-293T; [3],2% and 3%
same,Population Mitochondria Different-Phenotype (%),HEK-293T; [3],1% and 0%
same,Population Mitotic Cells (%),HEK-293T; [3],63% and 84%
same,Population Normal (%),HEK-293T; [3],89% and 91%
same,Population Pyknosed Nuclei (%),HEK-293T; [3],5% and 4%
same,Population Tubulin-Different-Phenotype (%),HEK-293T; [3],4% and 5%
same,Total Cell Count,HEK-293T; [3],1439 and 2070
same,Population Apoptotic (%),HEK-293T; [4],19% and 27%
same,Population Fragmented Nuclei (%),HEK-293T; [4],4%
same,Population Healthy Nuclei (%),HEK-293T; [4],79% and 76%
same,Population Hoechst High Intensity Objects (%),HEK-293T; [4],3%
same,Population Membrane Permeable-Phenotype (%),HEK-293T; [4],4%
same,Population Mitochondria Different-Phenotype (%),HEK-293T; [4],3%
same,Population Mitotic Cells (%),HEK-293T; [4],80% and 72%
same,Population Normal (%),HEK-293T; [4],96%
same,Population Pyknosed Nuclei (%),HEK-293T; [4],16% and 18%
same,Population Tubulin-Different-Phenotype (%),HEK-293T; [4],16% and 24%
same,Total Cell Count,HEK-293T; [4],1576 and 1527
same,Population Apoptotic (%),U2OS; [5],40% and 66%
same,Population Healthy Nuclei (%),U2OS; [5],64% and 87%
same,Population Hoechst High Intensity Objects (%),U2OS; [5],0%
same,Population Membrane Permeable-Phenotype (%),U2OS; [5],0% and 1%
same,Population Mitochondria Different-Phenotype (%),U2OS; [5],0%
same,Population Mitotic Cells (%),U2OS; [5],60% and 33%
same,Population Normal (%),U2OS; [5],100%
same,Population Pyknosed Nuclei (%),U2OS; [5],10% and 7%
same,Population Tubulin-Different-Phenotype (%),U2OS; [5],100% and 96%
same,Population Apoptotic (%),U2OS; [6],66% and 52%
same,Population Healthy Nuclei (%),U2OS; [6],59% and 84%
same,Population Hoechst High Intensity Objects (%),U2OS; [6],0%
same,Population Membrane Permeable-Phenotype (%),U2OS; [6],0% and 1%
same,Population Mitochondria Different-Phenotype (%),U2OS; [6],0% and 1%
same,Population Mitotic Cells (%),U2OS; [6],33% and 47%
same,Population Normal (%),U2OS; [6],100% and 99%
same,Population Pyknosed Nuclei (%),U2OS; [6],11% and 10%
same,Population Tubulin-Different-Phenotype (%),U2OS; [6],56% and 81%
same,Population Apoptotic (%),U2OS; [1],50% and 53%
same,Population Healthy Nuclei (%),U2OS; [1],62% and 87%
same,Population Hoechst High Intensity Objects (%),U2OS; [1],0%
same,Population Membrane Permeable-Phenotype (%),U2OS; [1],0% and 2%
same,Population Mitochondria Different-Phenotype (%),U2OS; [1],2% and 0%
same,Population Mitotic Cells (%),U2OS; [1],50% and 46%
same,Population Normal (%),U2OS; [1],100%
same,Population Pyknosed Nuclei (%),U2OS; [1],10% and 8%
same,Population Tubulin-Different-Phenotype (%),U2OS; [1],100% and 95%
same,Population Apoptotic (%),U2OS; [2],75% and 45%
same,Population Healthy Nuclei (%),U2OS; [2],55% and 78%
same,Population Hoechst High Intensity Objects (%),U2OS; [2],1% and 0%
same,Population Membrane Permeable-Phenotype (%),U2OS; [2],2%
same,Population Mitochondria Different-Phenotype (%),U2OS; [2],0%
same,Population Mitotic Cells (%),U2OS; [2],25% and 54%
same,Population Normal (%),U2OS; [2],98% and 100%
same,Population Pyknosed Nuclei (%),U2OS; [2],11% and 13%
same,Population Tubulin-Different-Phenotype (%),U2OS; [2],68% and 77%
same,Population Apoptotic (%),U2OS; [3],56% and 75%
same,Population Healthy Nuclei (%),U2OS; [3],58% and 89%
same,Population Hoechst High Intensity Objects (%),U2OS; [3],0%
same,Population Membrane Permeable-Phenotype (%),U2OS; [3],0% and 1%
same,Population Mitochondria Different-Phenotype (%),U2OS; [3],0%
same,Population Mitotic Cells (%),U2OS; [3],43% and 25%
same,Population Normal (%),U2OS; [3],100% and 99%
same,Population Pyknosed Nuclei (%),U2OS; [3],20% and 7%
same,Population Tubulin-Different-Phenotype (%),U2OS; [3],100% and 97%
same,Population Apoptotic (%),U2OS; [4],75% and 67%
same,Population Healthy Nuclei (%),U2OS; [4],21% and 58%
same,Population Hoechst High Intensity Objects (%),U2OS; [4],1% and 0%
same,Population Membrane Permeable-Phenotype (%),U2OS; [4],5% and 10%
same,Population Mitochondria Different-Phenotype (%),U2OS; [4],5% and 2%
same,Population Mitotic Cells (%),U2OS; [4],24% and 32%
same,Population Normal (%),U2OS; [4],98% and 99%
same,Population Pyknosed Nuclei (%),U2OS; [4],34% and 28%
same,Population Tubulin-Different-Phenotype (%),U2OS; [4],61% and 74%

# Source: ChEMBL document CHEMBL5303300, “EUbOPEN Chemogenomics Library - Multiplex” (2023)
